Results: ChEMBL document CHEMBL1165965, “Synthesis and structure-activity relationships of 1,2,3,4-tetrahydropyrido[2,3-b]pyrazines as potent and selective inhibitors of the anaplastic lymphoma kinase” (Bioorg Med Chem, 2010)

Key:
[1] = target: Casein kinase I isoform gamma-2 (Homo sapiens) (UniProt P78368); assay: Inhibition of CSNK1G2 at 1 uM
In short: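 Single-concentration screen using Ambit Bioscience KINOMEscan technology across a panel of 250–400 kinases. Per-kinase inhibition from this screen was summarized as S(90), the fraction of kinases inhibited by more than 90%.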

[2] = target: T1, Serine/threonine-protein kinase ULK2 (Homo sapiens) (UniProt Q8IYT8); assay: Inhibition of ULK2 at 1 uM
T1 sequence (whole entry): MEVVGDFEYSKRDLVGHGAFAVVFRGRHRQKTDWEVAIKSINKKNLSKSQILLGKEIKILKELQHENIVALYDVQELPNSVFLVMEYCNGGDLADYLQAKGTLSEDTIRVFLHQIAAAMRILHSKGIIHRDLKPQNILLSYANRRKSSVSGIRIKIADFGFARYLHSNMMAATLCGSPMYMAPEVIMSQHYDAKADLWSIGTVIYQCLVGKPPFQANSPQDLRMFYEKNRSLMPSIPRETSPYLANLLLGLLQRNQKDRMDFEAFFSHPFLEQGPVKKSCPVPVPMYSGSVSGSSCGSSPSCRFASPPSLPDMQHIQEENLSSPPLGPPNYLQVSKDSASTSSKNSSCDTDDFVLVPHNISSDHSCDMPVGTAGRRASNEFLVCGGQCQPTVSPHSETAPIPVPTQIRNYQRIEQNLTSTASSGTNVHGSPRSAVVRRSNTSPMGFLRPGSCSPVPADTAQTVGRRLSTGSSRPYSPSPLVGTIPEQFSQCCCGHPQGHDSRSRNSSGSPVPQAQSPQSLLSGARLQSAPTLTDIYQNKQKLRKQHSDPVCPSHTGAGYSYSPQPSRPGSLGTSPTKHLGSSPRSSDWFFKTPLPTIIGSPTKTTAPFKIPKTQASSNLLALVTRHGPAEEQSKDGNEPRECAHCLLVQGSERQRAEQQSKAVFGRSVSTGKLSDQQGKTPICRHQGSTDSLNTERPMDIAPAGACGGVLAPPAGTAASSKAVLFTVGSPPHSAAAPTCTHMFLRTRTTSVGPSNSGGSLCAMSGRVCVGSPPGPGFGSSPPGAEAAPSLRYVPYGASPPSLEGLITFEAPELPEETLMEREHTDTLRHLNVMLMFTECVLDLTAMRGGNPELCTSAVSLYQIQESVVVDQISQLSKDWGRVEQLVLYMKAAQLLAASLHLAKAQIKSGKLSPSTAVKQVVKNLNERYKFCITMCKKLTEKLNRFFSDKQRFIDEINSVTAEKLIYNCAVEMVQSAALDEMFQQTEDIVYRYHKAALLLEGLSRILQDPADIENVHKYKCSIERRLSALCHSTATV

[3] = test system: Tyrosine-protein kinase ABL1 (Homo sapiens), P00519 [Y253F]; assay: Inhibition of ABL1 Y253F mutant at 1 uM
In short: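 Ambit KINOMEscan screen at a single concentration across a 250–400 kinase panel, recorded as percent inhibition. Selectivity was expressed as S(90), the fraction of kinases inhibited >90%.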

[4] = test system: Phosphatidylinositol 4,5-bisphosphate 3-kinase catalytic subunit alpha isoform (Homo sapiens), P42336 [E545K]; assay: Inhibition of PIK3CA E545K mutant at 1 uM
Sequence of Phosphatidylinositol 4,5-bisphosphate 3-kinase catalytic subunit alpha isoform (Homo sapiens), P42336 [E545K] (P42336 whole entry E545K, canonical isoform): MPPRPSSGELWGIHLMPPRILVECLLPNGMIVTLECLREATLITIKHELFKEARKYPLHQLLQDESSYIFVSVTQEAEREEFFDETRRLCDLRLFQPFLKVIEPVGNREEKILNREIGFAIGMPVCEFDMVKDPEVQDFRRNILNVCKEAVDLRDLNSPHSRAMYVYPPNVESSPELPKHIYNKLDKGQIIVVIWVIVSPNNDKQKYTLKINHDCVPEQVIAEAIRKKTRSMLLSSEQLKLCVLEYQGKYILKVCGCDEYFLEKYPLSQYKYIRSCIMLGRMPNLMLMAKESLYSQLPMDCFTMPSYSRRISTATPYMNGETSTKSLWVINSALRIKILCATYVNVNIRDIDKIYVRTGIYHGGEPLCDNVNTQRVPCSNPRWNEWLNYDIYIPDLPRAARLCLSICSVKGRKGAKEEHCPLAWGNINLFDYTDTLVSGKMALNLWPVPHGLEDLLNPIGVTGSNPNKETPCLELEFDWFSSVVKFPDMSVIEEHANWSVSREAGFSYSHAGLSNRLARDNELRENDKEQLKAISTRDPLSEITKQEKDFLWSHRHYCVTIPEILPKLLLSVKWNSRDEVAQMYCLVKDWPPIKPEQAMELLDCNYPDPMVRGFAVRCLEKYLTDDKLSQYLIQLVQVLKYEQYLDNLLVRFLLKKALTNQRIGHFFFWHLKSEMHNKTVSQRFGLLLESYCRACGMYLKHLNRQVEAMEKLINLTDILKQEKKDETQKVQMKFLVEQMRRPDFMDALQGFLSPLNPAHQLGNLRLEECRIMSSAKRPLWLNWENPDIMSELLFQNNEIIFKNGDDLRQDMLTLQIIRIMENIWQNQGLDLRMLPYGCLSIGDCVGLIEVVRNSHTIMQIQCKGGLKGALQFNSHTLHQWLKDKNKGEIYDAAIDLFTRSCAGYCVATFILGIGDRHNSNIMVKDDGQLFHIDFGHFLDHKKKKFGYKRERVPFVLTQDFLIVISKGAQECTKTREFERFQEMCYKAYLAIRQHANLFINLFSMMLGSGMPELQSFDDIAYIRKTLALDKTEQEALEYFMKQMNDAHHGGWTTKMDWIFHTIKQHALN

[5] = test system: Epidermal growth factor receptor (Homo sapiens), P00533 [L858R,T790M]; assay: Inhibition of EGFR L858R, T790M mutant at 1 uM; format: protein assay
Sequence of Epidermal growth factor receptor (Homo sapiens), P00533 [L858R,T790M] (P00533 whole entry T790M/L858R, looked up): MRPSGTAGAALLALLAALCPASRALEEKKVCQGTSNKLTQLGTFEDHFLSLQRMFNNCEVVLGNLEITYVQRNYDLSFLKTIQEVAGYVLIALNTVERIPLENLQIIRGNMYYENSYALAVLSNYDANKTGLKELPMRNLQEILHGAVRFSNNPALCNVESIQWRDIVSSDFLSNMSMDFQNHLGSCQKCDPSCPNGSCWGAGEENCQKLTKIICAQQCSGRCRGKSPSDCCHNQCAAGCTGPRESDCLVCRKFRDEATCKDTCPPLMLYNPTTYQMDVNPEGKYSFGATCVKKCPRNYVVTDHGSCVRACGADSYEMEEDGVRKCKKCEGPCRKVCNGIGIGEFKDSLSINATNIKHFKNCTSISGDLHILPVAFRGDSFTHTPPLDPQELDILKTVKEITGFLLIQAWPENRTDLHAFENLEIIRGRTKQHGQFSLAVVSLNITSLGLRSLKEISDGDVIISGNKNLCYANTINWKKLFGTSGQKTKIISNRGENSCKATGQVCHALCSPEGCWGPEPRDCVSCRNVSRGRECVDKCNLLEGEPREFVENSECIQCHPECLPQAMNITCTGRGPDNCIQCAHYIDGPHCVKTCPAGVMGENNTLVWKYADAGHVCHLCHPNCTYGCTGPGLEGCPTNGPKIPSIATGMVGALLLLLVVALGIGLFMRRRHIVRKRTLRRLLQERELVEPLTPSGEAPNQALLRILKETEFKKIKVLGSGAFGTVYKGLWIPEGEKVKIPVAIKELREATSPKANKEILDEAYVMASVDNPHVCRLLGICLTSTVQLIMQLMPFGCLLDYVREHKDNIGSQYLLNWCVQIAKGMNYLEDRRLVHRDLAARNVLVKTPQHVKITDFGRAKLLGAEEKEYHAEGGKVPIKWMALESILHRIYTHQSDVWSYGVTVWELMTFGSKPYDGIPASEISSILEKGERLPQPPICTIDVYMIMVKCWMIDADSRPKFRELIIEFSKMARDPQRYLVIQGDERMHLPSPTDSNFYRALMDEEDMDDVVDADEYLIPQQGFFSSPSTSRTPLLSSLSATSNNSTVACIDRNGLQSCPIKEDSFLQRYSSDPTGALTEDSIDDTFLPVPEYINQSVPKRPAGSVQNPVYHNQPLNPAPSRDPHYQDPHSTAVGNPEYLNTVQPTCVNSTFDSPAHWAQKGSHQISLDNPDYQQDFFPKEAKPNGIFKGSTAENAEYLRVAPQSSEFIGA

[6] = target: Cyclin-dependent kinase 9 (Homo sapiens) (UniProt P50750); assay: Inhibition of CDK9 at 1 uM
[7] = target: Homeodomain-interacting protein kinase 3 (Homo sapiens) (UniProt Q9H422); assay: Inhibition of HIPK3 at 1 uM
Sequence of Homeodomain-interacting protein kinase 3 (Homo sapiens) (Q9H422 whole entry, looked up): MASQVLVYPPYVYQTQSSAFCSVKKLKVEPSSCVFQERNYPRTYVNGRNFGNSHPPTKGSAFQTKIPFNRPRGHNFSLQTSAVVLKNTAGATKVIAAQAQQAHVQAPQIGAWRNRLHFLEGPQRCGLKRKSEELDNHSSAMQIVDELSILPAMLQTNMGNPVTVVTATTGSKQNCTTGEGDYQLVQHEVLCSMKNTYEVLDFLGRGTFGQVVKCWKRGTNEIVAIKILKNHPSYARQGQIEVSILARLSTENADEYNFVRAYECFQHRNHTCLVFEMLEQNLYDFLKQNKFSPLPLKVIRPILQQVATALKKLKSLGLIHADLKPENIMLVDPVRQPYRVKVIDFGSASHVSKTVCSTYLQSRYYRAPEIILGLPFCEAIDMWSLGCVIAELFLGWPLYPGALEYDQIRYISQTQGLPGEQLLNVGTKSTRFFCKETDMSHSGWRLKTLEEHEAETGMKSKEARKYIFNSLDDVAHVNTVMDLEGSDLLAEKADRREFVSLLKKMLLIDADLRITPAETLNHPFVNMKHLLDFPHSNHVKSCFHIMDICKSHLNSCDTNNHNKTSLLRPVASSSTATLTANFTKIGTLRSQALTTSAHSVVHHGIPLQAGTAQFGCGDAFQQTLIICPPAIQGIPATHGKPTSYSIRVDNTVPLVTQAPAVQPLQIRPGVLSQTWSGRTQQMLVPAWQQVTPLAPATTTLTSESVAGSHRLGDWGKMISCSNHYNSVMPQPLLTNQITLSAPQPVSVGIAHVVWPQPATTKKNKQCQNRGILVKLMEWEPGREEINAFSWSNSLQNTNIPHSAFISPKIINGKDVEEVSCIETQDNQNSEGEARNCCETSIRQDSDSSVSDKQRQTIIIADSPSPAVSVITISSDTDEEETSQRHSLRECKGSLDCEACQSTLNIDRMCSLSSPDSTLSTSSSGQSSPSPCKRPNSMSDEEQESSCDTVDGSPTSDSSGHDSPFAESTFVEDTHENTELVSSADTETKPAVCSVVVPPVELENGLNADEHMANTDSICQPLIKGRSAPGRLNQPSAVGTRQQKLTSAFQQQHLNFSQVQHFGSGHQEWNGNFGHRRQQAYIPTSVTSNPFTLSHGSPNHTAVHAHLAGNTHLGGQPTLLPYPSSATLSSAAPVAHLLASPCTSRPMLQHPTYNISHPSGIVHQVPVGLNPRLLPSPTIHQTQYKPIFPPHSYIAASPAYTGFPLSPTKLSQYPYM

[8] = target: Dual specificity tyrosine-phosphorylation-regulated kinase 1A (Homo sapiens) (UniProt Q13627); assay: Inhibition of DYRK1A at 1 uM
[9] = target: Dual specificity mitogen-activated protein kinase kinase 1 (Homo sapiens) (UniProt Q02750); assay: Inhibition of MEK1 at 1 uM
Sequence of Dual specificity mitogen-activated protein kinase kinase 1 (Homo sapiens) (Q02750 whole entry): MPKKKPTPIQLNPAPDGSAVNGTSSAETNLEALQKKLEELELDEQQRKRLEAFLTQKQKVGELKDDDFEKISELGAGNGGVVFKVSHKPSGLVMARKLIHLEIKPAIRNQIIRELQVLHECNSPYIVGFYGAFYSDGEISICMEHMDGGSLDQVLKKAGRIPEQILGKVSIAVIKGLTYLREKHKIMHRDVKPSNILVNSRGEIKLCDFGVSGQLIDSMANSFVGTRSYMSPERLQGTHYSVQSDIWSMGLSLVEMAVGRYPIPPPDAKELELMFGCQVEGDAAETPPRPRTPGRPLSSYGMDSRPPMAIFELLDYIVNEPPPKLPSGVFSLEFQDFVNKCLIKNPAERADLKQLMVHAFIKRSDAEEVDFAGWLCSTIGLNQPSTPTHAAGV

[10] = target: Mitogen-activated protein kinase 9 (Homo sapiens) (UniProt P45984); assay: Inhibition of JNK2 at 1 uM
Sequence of Mitogen-activated protein kinase 9 (Homo sapiens) (P45984 whole entry, looked up): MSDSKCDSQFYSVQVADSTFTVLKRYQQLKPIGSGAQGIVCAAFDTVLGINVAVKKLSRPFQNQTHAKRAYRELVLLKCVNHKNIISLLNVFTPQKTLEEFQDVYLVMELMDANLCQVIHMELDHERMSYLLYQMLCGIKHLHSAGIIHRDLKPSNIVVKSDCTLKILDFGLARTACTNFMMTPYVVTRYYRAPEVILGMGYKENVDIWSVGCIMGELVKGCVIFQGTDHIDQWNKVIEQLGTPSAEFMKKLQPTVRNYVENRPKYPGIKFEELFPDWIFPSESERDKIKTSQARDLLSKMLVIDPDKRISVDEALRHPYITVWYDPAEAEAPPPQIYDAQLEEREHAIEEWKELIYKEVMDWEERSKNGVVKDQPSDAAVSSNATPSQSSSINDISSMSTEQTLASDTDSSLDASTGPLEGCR
In short: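 Single-concentration screen on the Ambit KINOMEscan platform, run against a panel of 250–400 kinases. Per-kinase inhibition was also summarized as S(90), the fraction of kinases inhibited by more than 90%.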

[11] = target: T2, Serine/threonine-protein kinase Nek1 (Homo sapiens) (UniProt Q96PY6); assay: Inhibition of NEK1 at 1 uM
T2 sequence (whole entry): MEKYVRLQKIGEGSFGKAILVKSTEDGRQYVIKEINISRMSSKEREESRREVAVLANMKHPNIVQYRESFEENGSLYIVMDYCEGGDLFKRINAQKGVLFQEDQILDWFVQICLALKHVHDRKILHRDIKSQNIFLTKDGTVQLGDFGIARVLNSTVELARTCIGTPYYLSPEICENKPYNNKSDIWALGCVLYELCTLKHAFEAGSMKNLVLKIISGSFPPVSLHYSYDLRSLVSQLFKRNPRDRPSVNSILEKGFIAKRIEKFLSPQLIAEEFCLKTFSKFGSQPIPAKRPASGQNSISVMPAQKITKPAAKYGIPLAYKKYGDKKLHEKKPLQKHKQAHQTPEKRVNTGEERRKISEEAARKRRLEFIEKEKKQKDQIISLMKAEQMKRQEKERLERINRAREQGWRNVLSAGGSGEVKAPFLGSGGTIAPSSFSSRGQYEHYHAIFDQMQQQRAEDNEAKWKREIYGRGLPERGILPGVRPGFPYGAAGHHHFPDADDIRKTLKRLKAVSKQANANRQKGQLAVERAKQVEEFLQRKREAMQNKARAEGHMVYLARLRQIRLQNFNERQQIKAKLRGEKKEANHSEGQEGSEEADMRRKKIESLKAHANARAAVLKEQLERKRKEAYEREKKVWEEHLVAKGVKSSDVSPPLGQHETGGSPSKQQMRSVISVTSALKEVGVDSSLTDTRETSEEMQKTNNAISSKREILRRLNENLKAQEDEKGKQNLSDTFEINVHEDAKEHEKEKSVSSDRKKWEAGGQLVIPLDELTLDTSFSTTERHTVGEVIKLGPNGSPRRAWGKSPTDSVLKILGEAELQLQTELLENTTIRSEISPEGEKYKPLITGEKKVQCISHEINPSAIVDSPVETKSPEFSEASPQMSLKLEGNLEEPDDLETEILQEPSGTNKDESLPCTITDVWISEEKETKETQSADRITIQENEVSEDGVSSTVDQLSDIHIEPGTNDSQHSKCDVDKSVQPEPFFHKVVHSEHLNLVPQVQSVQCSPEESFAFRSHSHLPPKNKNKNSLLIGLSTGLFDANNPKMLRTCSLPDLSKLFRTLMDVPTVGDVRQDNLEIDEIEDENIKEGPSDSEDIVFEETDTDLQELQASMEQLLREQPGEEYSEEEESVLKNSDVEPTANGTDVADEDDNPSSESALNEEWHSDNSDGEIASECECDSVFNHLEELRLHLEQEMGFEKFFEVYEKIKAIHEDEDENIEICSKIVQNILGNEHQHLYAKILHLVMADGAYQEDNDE

Measured: inhibition

Sequence of Casein kinase I isoform gamma-2 (Homo sapiens) (P78368 whole entry, looked up, canonical isoform): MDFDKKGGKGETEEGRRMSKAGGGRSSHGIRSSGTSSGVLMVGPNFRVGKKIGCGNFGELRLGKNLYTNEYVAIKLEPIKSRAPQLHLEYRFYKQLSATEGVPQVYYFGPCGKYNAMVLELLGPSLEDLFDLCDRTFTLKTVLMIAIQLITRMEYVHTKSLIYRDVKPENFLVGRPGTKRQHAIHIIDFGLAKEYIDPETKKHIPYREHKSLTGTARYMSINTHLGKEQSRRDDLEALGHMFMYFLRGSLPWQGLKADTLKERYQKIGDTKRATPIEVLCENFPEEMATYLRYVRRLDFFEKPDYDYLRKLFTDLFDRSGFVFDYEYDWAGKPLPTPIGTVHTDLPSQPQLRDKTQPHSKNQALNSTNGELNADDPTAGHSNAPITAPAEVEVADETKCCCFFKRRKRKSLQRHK

CN1CCN(c2ccc(-c3cnc4c(c3)N(Cc3cc(F)ccc3F)CCN4)cn2)CC1
< 50%: all assays above

CC(=O)N1CCN(c2cc(-c3cnc4c(c3)N(Cc3cc(Cl)ccc3C(F)(F)F)CCN4)ccn2)CC1
< 50%: all assays above

CN1CCN(c2ccc(-c3cnc4c(c3)N(Cc3c(F)ccc(F)c3Cl)CCN4)cn2)CC1
82%: [3]
< 50%: all other assays above

FC(F)(F)c1ccc(Cl)cc1CN1CCNc2ncc(-c3ccnc(N4CCNCC4)c3)cc21
78%: [2]
< 50%: all other assays above

CN1CCN(c2ccc(-c3cnc4c(c3)N(Cc3cc(Cl)ccc3Cl)CCN4)cn2)CC1
< 50%: all assays above

O=C(c1ccc(-c2cnc3c(c2)N(Cc2cc(Cl)ccc2C(F)(F)F)CCN3)cc1)N1CCC(N2CCCC2)CC1
< 50%: [1] | [3] | [10] | [11]

O=C(O)c1ccc(-c2cnc3c(c2)N(Cc2cc(Cl)ccc2C(F)(F)F)CCN3)cc1
< 50%: [1] | [10]

CN1CCN(c2ccc(-c3cnc4c(c3)N(Cc3cc(Cl)ccc3C(F)(F)F)CCN4)cn2)CC1
< 50%: all assays above

O=C(c1ccc(-c2cnc3c(c2)N(Cc2cc(Cl)ccc2C(F)(F)F)CCN3)cc1)N1CCCCC1
< 50%: [1] | [3] | [10]

COC1CCN(C(=O)c2ccc(-c3cnc4c(c3)N(Cc3cc(Cl)ccc3C(F)(F)F)CCN4)cc2)CC1
< 50%: [1] | [3] | [10] | [11]
